Source: ChEMBL document CHEMBL3351861, “New synthetic sulfone derivatives inhibit growth, adhesion and the leucine arylamidase APE2 gene expression of Candida albicans in vitro” (2015)
Calls of active or inactive are those of the source. The calls are words filed in the database; no cut-off is given here.

What was measured:
Candida albicans [1] = assay: Reduction in APE2 gene expression in compound pre-treated Candida albicans SC5314 grown on human Caco2 cells monolayer at 16 ug/ml pre-treated for 2 hrs measured after 18 hrs by RT-PCR method; assay type: functional, Caco-2
Method in brief: (§1)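 Caco-2 was seeded at 1.2×10^5 cells/ml in EMEM (10% FCS, 1 mM pyruvate, no antibiotics) for 18 h at 37°C, 5% CO2. Yeast (10^4 cfu/ml) was pre-incubated 2 h in RPMI with 16 µg/ml sulfone, washed, resuspended in RPMI and inoculated onto the monolayer at 37°C. APE2 mRNA was measured by SYBR qPCR against ACT1 (2^-ΔΔCt, 90028 calibrator), in triplicate.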

Candida albicans [2] = assay: Reduction in APE2 gene expression in compound pre-treated Candida albicans CAI4 expressing delta-cph1 gene grown on human Caco2 cells monolayer at 16 ug/ml pre-treated for 2 hrs measured after 6 hrs by RT-PCR method; assay type: functional, Caco-2
Method in brief: (§2)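 Blastoconidia are pre-incubated 2 h with 16 µg/ml sulfone in RPMI. They are then washed, resuspended in RPMI and placed on Caco-2 monolayers at 37°C, with RNA taken at 6 or 18 h. Real-time RT-PCR uses SYBR Green with 250 nM primers and 60 ng cDNA: 95°C 15 min, then 45 cycles of 94°C 15 s and 60°C 1 min, plus a melt curve. APE2 is normalized to ACT1 by 2^-ΔΔCt with 90028 as calibrator; three experiments.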

Candida albicans [3] = assay: Reduction in APE2 gene expression in compound pre-treated Candida albicans CAI4 expressing delta-cph1 gene grown on human Caco2 cells monolayer at 16 ug/ml pre-treated for 2 hrs measured after 18 hrs by RT-PCR method; assay type: functional, Caco-2; method in brief: as §2
Candida albicans [4] = assay: Reduction in APE2 gene expression in compound pre-treated Candida albicans CAI4 expressing delta-cph1 (CPH1) gene grown on human Caco2 cells monolayer at 16 ug/ml pre-treated for 2 hrs measured after 6 hrs by RT-PCR method; assay type: functional, Caco-2; method in brief: as §2
Candida albicans [5] = assay: Reduction in APE2 gene expression in compound pre-treated Candida albicans CAI4 expressing delta-cph1 (CPH1) gene grown on human Caco2 cells monolayer at 16 ug/ml pre-treated for 2 hrs measured after 18 hrs by RT-PCR method; assay type: functional, Caco-2; method in brief: as §2
Candida albicans [6] = assay: Reduction in APE2 gene expression in compound pre-treated Candida albicans CAI4 expressing delta-efg1 gene grown on human Caco2 cells monolayer at 16 ug/ml pre-treated for 2 hrs measured after 18 hrs by RT-PCR method; assay type: functional, Caco-2; method in brief: as §1
Candida albicans [7] = assay: Reduction in APE2 gene expression in compound pre-treated Candida albicans CAI4 expressing delta-efg1 (EFG1) gene grown on human Caco2 cells monolayer at 16 ug/ml pre-treated for 2 hrs measured after 6 hrs by RT-PCR method; assay type: functional, Caco-2; method in brief: as §1
Candida albicans [8] = assay: Reduction in APE2 gene expression in compound pre-treated Candida albicans CAI4 expressing delta-efg1 (EFG1) gene grown on human Caco2 cells monolayer at 16 ug/ml pre-treated for 2 hrs measured after 18 hrs by RT-PCR method; assay type: functional, Caco-2; method in brief: as §1
Candida albicans [9] = assay: Reduction in APE2 gene expression in compound pre-treated Candida albicans CAI4 expressing delta-cph1/delta-efg1 (EFG1) gene grown on human Caco2 cells monolayer at 16 ug/ml pre-treated for 2 hrs measured after 6 hrs by RT-PCR method; assay type: functional, Caco-2; method in brief: as §2
Candida albicans [10] = assay: Reduction in APE2 gene expression in compound pre-treated Candida albicans CAI4 expressing delta-cph1/delta-efg1 (EFG1) gene grown on human Caco2 cells monolayer at 16 ug/ml pre-treated for 2 hrs measured after 18 hrs by RT-PCR method; assay type: functional, Caco-2; method in brief: as §2
Candida albicans [11] = assay: Inhibition of cell adhesion of compound pre-treated Candida albicans 90028 to human Caco2 cells assessed as cell adhesion level at 4 ug/ml pre-incubated for 18 hrs by colony counting method (reference value: 1.58 +/- 0.67%); assay type: functional, Caco-2; design: scale not given: the % may be the effect or the level left
Candida albicans [12] = assay: Inhibition of cell adhesion of compound pre-treated Candida albicans CAI4 expressing delta-efg1 (EFG1) gene to human Caco2 cells assessed as cell adhesion level at 4 ug/ml pre-incubated for 18 hrs by colony counting method (reference value: 2.6 +/- 2.33%); assay type: functional, Caco-2; design: scale not given: the % may be the effect or the level left
Candida albicans [13] = assay: Reduction in APE2 gene expression in compound pre-treated Candida albicans SC5314 grown under YEPD medium at 16 ug/ml pre-treated for 2 hrs measured after 18 hrs by RT-PCR method; assay type: functional
Method in brief: (§3)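 YEPD-grown yeast (18 h, 30°C) washed and held at 10^4 cfu/ml in YEPD with 16 µg/ml sulfone for 2 h. Cells were then washed and regrown 18 h at 30°C in YEPD. Total RNA was reverse-transcribed and SYBR Green qPCR run (250 nM primers, 60 ng cDNA, 45 cycles). APE2 was normalized to ACT1 by 2^-ΔΔCt with strain 90028 as calibrator. Done in triplicate on three occasions.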

Candida albicans [14] = assay: Reduction in APE2 gene expression in compound pre-treated Candida albicans 90028 grown under YEPD medium at 16 ug/ml pre-treated for 2 hrs measured after 18 hrs by RT-PCR method; assay type: functional
Method in brief: (§4)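 Blastoconidia from YEPD (10^4 cfu/ml) are washed and exposed 2 h to 16 µg/ml sulfone in YEPD. They are then washed and regrown 18 h at 30°C in YEPD before RNA extraction. Real-time RT-PCR uses SYBR Green with 250 nM primers and 60 ng cDNA: 95°C 15 min, then 45 cycles of 94°C 15 s and 60°C 1 min, plus a dissociation curve. APE2 is normalized to ACT1 by 2^-ΔΔCt with strain 90028 as calibrator; three experiments.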

Candida albicans [15] = assay: Reduction in APE2 gene expression in compound pre-treated Candida albicans CAI4 expressing delta-cph1 gene grown under YEPD medium at 16 ug/ml pre-treated for 2 hrs measured after 18 hrs by RT-PCR method; assay type: functional; method in brief: as §4
Candida albicans [16] = assay: Reduction in APE2 gene expression in compound pre-treated Candida albicans CAI4 expressing delta-cph1 (CPH1) gene grown under YEPD medium at 16 ug/ml pre-treated for 2 hrs measured after 18 hrs by RT-PCR method; assay type: functional; method in brief: as §4
Candida albicans [17] = assay: Reduction in APE2 gene expression in compound pre-treated Candida albicans CAI4 expressing delta-efg1 gene grown under YEPD medium at 16 ug/ml pre-treated for 2 hrs measured after 18 hrs by RT-PCR method; assay type: functional; method in brief: as §3
Candida albicans [18] = assay: Reduction in APE2 gene expression in compound pre-treated Candida albicans CAI4 expressing delta-cph1/delta-efg1 gene grown under YEPD medium at 16 ug/ml pre-treated for 2 hrs measured after 18 hrs by RT-PCR method; assay type: functional; method in brief: as §4
Candida albicans [19] = assay: Reduction in APE2 gene expression in compound pre-treated Candida albicans CAI4 expressing delta-cph1/delta-efg1 (EFG1) gene grown under YEPD medium at 16 ug/ml pre-treated for 2 hrs measured after 18 hrs by RT-PCR method; assay type: functional; method in brief: as §4
Candida albicans [20] = assay: Reduction in APE2 gene expression in compound pre-treated Candida albicans SC5314 grown on human Caco2 cells monolayer at 16 ug/ml pre-treated for 2 hrs measured after 6 hrs by RT-PCR method; assay type: functional, Caco-2; method in brief: as §1
Candida albicans [21] = assay: Inhibition of hyphae formation in Candida albicans 90028 assessed as appearance of spherical blastoconidia with polarly located budding without filament formation at 16 ug/ml incubated for 18 hrs by phase contrast microscopy

## NNc1ccc(S(=O)(=O)C(Cl)(Br)Br)cc1[N+](=O)[O-]
Candida albicans [1]
  ΔCt: 3.83
Candida albicans [2]
  fold change (FC): 10.83
Candida albicans [3]
  fold change (FC): 4.05
Candida albicans [4]
  fold change (FC): 10.25
Candida albicans [5]
  fold change (FC): 9.29
Candida albicans [6]
  fold change (FC): 9.07
Candida albicans [7]
  fold change (FC): 10.7
Candida albicans [8]
  fold change (FC): 8.72
Candida albicans [9]
  fold change (FC): 9.42
Candida albicans [10]
  fold change (FC): 3.55
Candida albicans [11]
  Activity: 0.91%
Candida albicans [12]
  Activity: 0.91%
Candida albicans [13]
  ΔCt: 2.84
Candida albicans [14]
  ΔCt: 2.82
Candida albicans [15]
  ΔCt: 0.11
Candida albicans [16]
  ΔCt: 4.71
Candida albicans [17]
  ΔCt: 3.69
Candida albicans [18]
  ΔCt: 4.05
Candida albicans [19]
  ΔCt: 3.3
Candida albicans [20]
  ΔCt: 6.39
Candida albicans [21]
  Activity: Active
